Experimental data as given in ChEMBL document CHEMBL1681735, “One step synthesis of 2-hydroxymethylisoflavone and their osteogenic activity” (2011).
Active and inactive are the calls of the source. The rule behind the calls is not given here.

Tests used:
Calvarial cell [1] = experiment: Induction of osteoblast differentiation in rat Calvarial cells assessed as increase in alkaline phosphatase activity at 10^-12 to 10^-6 M by spectrophotometry; assay type: functional, cell-based
Method in brief: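 Rat calvarial osteoblasts trypsinized at 70–80% confluence (0.02% trypsin-EDTA). 2 × 10³ cells seeded in α-MEM with 10% FBS plus 50 µg/ml ascorbate and 10 mM glycerophosphate. Exposed to 10^-12 to 10^-6 M for 48 h; isoformononetin 10^-8 M as positive control. Total ALP read at 405 nm with PNPP 10 mmol/L in diethanolamine buffer (1 mol/L, pH 9.8), 0.5 mmol/L MgCl₂. Mean SEM, n = 6.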

Calvarial cell [2] = experiment: (§1) Induction of osteogenic activity in rat Calvarial cells assessed as fold increase in Runx-2 gene expression after 48 hrs by qPCR relative to untreated control; assay type: functional
Method in brief: (§2)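 Osteoblasts cultured with or without compound for 48 h, then qPCR. Cycling: 95 °C 5 min, then 40 cycles of 94 °C 2 min, 62 °C 30 s annealing/extension and 72 °C 30 s. Normalized to GAPDH. Compared with vehicle-treated cells; mean SEM, n = 3.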

Calvarial cell [3] = experiment: (§3) Induction of osteogenic activity in rat Calvarial cells assessed as fold increase in BMP-2 gene expression after 48 hrs by qPCR relative to untreated control; assay type: functional; method in brief: as §2
Calvarial cell [4] = experiment: (§4) Induction of osteogenic activity in rat Calvarial cells assessed as fold increase in OCN gene expression after 48 hrs by qPCR relative to untreated control; assay type: functional; method in brief: as §2
[5] = as §1; assay type: functional, Calvarial cell; method in brief: as §2
[6] = as §3; assay type: functional, Calvarial cell; method in brief: as §2
[7] = as §4; assay type: functional, Calvarial cell; method in brief: as §2

SMILES | Activity (Calvarial cell [1]) | Activity (Calvarial cell [2]) | Activity (Calvarial cell [3]) | Activity (Calvarial cell [4]) | fold change (FC) [5] | fold change (FC) [6] | fold change (FC) [7]
COc1ccc(-c2c(CO)oc3cc(O)ccc3c2=O)cc1 | Active | inactive | inactive | inactive | – | – | –
O=c1c(-c2ccccc2)c(CO)oc2cc(O)ccc12 | Active | – | inactive | inactive | 6.5 | – | –
O=c1c(-c2ccccc2)c(CO)oc2ccccc12 | Active | inactive | – | inactive | – | 2.5 | –
COc1ccc(-c2c(CO)oc3ccccc3c2=O)c(O)c1 | Active | – | – | – | 8 | 2 | 2
